Shown are actives, neighbours in structure and some others; about 2.4% of the full set was active somewhere.
TDP2 inh: blocks human TDP2 phosphodiesterase activity | recombinant TDP2, T5PNP hydrolysis, p-nitrophenol absorbance 415 nm | O95551 | inhibition, % at 12.8 µM | 0.34% of 370,000 active;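 active = inhibition above the mean of all tested compounds plus 3 SD, set per campaign, cut at about 25% in these data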
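test system = human TDP2 enzyme | input = TDP2 enzyme at 120 nM final | medium = 50 mM Tris-HCl pH 7.5 with Mg2+, KCl, DTT, BSA | also added = T5PNP substrate, 5 mM | times = 2 h at 37 °C | technique = epi absorbance | benchmarks = high control without enzyme, low control DMSO plus TDP2 | replication = each compound tested once, singlicate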
Apaf1 inhib: human Apaf-1 inhibition. O14727. reconstituted apoptosome caspase-3 activity, DEVD-Rh110 fluorescence. inhibition, % at 20 µM. 0.71% of 330,000 active. AID 489030; active = inhibition of at least 40% at 20 µM
Target sequence (O14727 whole entry, looked up): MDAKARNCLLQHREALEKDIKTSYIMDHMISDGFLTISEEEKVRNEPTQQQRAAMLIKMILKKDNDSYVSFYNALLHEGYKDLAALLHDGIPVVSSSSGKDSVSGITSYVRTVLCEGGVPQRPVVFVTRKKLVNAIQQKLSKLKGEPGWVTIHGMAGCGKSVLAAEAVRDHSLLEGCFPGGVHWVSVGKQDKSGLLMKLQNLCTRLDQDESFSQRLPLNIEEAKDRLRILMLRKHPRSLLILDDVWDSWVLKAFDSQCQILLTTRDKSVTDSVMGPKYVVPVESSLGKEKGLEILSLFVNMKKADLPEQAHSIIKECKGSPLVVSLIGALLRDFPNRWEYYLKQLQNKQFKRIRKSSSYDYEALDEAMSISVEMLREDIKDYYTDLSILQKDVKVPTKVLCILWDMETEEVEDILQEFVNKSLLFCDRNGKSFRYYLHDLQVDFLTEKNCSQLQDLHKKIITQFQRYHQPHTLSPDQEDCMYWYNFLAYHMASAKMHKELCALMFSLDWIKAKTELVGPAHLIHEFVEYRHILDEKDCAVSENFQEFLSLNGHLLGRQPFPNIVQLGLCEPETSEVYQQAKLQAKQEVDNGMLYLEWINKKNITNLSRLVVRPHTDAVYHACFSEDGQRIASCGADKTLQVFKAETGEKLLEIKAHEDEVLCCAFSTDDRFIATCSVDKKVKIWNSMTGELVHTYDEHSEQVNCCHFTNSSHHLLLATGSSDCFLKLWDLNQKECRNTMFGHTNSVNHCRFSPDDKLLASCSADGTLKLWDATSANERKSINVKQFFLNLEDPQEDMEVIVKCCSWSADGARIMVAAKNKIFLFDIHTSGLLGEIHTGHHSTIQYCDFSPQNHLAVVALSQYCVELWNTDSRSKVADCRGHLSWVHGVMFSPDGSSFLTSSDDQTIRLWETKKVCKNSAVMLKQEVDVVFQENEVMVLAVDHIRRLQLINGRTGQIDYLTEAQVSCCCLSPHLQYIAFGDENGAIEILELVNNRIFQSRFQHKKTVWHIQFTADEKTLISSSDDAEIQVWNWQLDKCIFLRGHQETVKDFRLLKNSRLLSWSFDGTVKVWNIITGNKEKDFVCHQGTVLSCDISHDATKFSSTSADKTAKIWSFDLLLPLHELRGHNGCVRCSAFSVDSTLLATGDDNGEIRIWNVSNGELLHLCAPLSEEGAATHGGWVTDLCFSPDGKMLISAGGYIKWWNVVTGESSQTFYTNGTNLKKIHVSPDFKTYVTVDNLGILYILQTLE
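System – cell-free apoptosome with Apaf-1, procaspase-3 and caspase-9 · Buffer or medium – pH 7.5 Hepes buffer with CHAPS, BSA, DTT · Also added – cytochrome c with DEVD-Rh110 · Times – 30 min compound preincubation, 50 min activation, room temperature · Technique – Rh110 fluorescence intensity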
PAD4 FP inh: blocks human protein arginine deiminase 4 | Q9UM07 | recombinant PAD4, RCA probe fluorescence polarization | inhibition, % at 6.36 µM | 0.41% of 330,000 active;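 active = percent inhibition above a cutoff equal to the mean of all tested compounds plus 3 SD, cut at about 15% in these data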
TCR CD3 inh: human TCR-CD3 binding inhibition | AID 651800 | 0.37% of 360,000 active | inhibition, % at 9.4 µM | TAMRA-labeled TCR probe fluorescence, biochemical; in the data active = inhibition above about 19%;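 also: recombinant mutant TCR 2C K166C tagged with TAMRA read by polarization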
GSTO1 counter: blocks human GSTO1 in RBBP9 counter-screen; 1.1% of 300,000 active; AID 1974; recombinant GSTO1, activity-based probe fluorescence polarization; inhibition, % at 5.96 µM;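 active = inhibition above the campaign mean inhibition plus 3 SD, cut at about 35% in these data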
SIAE primary: human SIAE inhibition, primary screen | inhibition, % at 9.66 µM | Q9HAT2 | SIAE FP-Rh probe binding, fluorescence polarization | 0.69% of 370,000 active;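 active = inhibition above a cutoff: mean of compounds within the control limits plus 3 SD of those, cut at about 17% in these data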
PAD4 FP conf: confirmation of human PAD4 inhibitors; 28% of 1,200 active; recombinant PAD4, RCA probe fluorescence polarization; AID 488796; inhibition, % at 6.36 µM; shares compounds with PAD4 FP inh;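 active = mean inhibition across replicates above the hit cutoff set by the earlier primary screen, cut at about 15% in these data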;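 also: inhibitors block active-site labeling by the probe so polarization falls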
Numbers stand for hits.

What do the screens show for `Cc1ccc(S(=O)(=O)CCSc2cccc(C(=O)Nc3ccccc3C(=O)O)c2)cc1`?
TDP2 inh: inactive; Apaf1 inhib: inactive; PAD4 FP inh: 19; TCR CD3 inh: inactive; GSTO1 counter: inactive; SIAE primary: inactive; PAD4 FP conf: 36

What do the screens show for `COc1cc(NC(=O)c2cc(C)nc3ccccc23)cc(OC)c1OC`?
TDP2 inh: inactive; Apaf1 inhib: inactive; PAD4 FP inh: 29; TCR CD3 inh: inactive; GSTO1 counter: inactive; SIAE primary: inactive; PAD4 FP conf: inactive

What do the screens show for `COc1ccc(C2=Nn3c(nnc3-c3cccnc3)SC2)cc1OC`?
TDP2 inh: inactive; Apaf1 inhib: inactive; PAD4 FP inh: 22; TCR CD3 inh: inactive; GSTO1 counter: inactive; SIAE primary: inactive; PAD4 FP conf: inactive

How did COc1cccc(CNC(=O)CSc2nnc3c(n2)[nH]c2ccc(OC)cc23)c1 do in these assays?
TDP2 inh: inactive; Apaf1 inhib: inactive; PAD4 FP inh: inactive; TCR CD3 inh: inactive; GSTO1 counter: inactive; SIAE primary: inactive

Results for CCCC(=O)N(c1ccc2oc(=O)sc2c1)S(=O)(=O)c1ccccc1 ?
TDP2 inh: inactive; Apaf1 inhib: inactive; PAD4 FP inh: 22.2; TCR CD3 inh: inactive; GSTO1 counter: inactive; SIAE primary: inactive; PAD4 FP conf: inactive

Results for O=C(/C=C/c1ccccc1)Nc1cccc(C(=O)NCCc2ccccc2)c1 ?
TDP2 inh: inactive; TCR CD3 inh: inactive; SIAE primary: inactive

What do the screens show for `O=S(=O)(CCSc1nc2ccccc2o1)c1nc2ccccc2s1`?
TDP2 inh: inactive; Apaf1 inhib: inactive; PAD4 FP inh: 17.4; TCR CD3 inh: inactive; GSTO1 counter: inactive; SIAE primary: inactive; PAD4 FP conf: 15.8

How did COc1ccccc1-n1c(=S)[nH]c2c(sc(=S)n2-c2ccccc2)c1=O do in these assays?
TDP2 inh: inactive; Apaf1 inhib: inactive; PAD4 FP inh: inactive; TCR CD3 inh: inactive; GSTO1 counter: inactive; SIAE primary: inactive

How did COc1ccccc1NC(=S)NCc1cccnc1 do in these assays?
TDP2 inh: inactive; Apaf1 inhib: inactive; PAD4 FP inh: inactive; TCR CD3 inh: inactive; GSTO1 counter: inactive; SIAE primary: inactive

Results for CCC(=O)OC1(C)C(=O)C=C2C=C(C3CC3)OC=C2C1=O (stereo not drawn) ?
TDP2 inh: inactive; Apaf1 inhib: inactive; PAD4 FP inh: inactive; TCR CD3 inh: inactive; GSTO1 counter: inactive; SIAE primary: inactive

What do the screens show for `O=C(Oc1ccc(-c2ccccc2)cc1)N1CCCCC1`?
TDP2 inh: inactive; Apaf1 inhib: inactive; PAD4 FP inh: inactive; TCR CD3 inh: inactive; GSTO1 counter: inactive; SIAE primary: inactive

What do the screens show for `COc1ccc(CCC2=NCCN2C(CC(C)C)c2nc3ccccc3[nH]2)cc1` (stereo not drawn)?
TDP2 inh: inactive; TCR CD3 inh: inactive; SIAE primary: inactive

How did CC(SC1=NCCN1S(C)(=O)=O)c1ccccc1 (stereo not drawn) do in these assays?
TDP2 inh: inactive; Apaf1 inhib: inactive; PAD4 FP inh: inactive; TCR CD3 inh: inactive; GSTO1 counter: inactive; SIAE primary: inactive

Results for Cc1ccc(-n2nc3c(=O)n(CCCC(=O)NCCc4ccccc4)nc(C)c3c2C)cc1 ?
TDP2 inh: inactive; Apaf1 inhib: inactive; PAD4 FP inh: inactive; TCR CD3 inh: inactive; GSTO1 counter: inactive; SIAE primary: inactive

What do the screens show for `Cc1ccc(C2=NN(CCC(=O)NCCCN3CCOCC3)C(=O)CC2)cc1`?
TDP2 inh: inactive; Apaf1 inhib: inactive; PAD4 FP inh: inactive; TCR CD3 inh: inactive; GSTO1 counter: inactive; SIAE primary: inactive

What do the screens show for `COc1cccc(-n2c(N)c(-c3nc4ccccc4[nH]3)sc2=S)c1`?
TDP2 inh: inactive; Apaf1 inhib: inactive; PAD4 FP inh: inactive; TCR CD3 inh: inactive; GSTO1 counter: inactive; SIAE primary: inactive

What do the screens show for `COc1cccc2cc(C(=O)NC3CC(C)(C)NC(C)(C)C3)c(=O)oc12`?
Apaf1 inhib: inactive; PAD4 FP inh: 79; GSTO1 counter: inactive; PAD4 FP conf: inactive

What do the screens show for `COc1ccc(NC(=O)CCS(=O)(=O)c2ccc(OC)cc2)cc1`?
TDP2 inh: inactive; Apaf1 inhib: inactive; PAD4 FP inh: 20.4; TCR CD3 inh: inactive; GSTO1 counter: inactive; SIAE primary: inactive; PAD4 FP conf: inactive

Results for O=C(NNC(=O)c1ccccc1O)c1ccco1 ?
TDP2 inh: inactive; Apaf1 inhib: inactive; PAD4 FP inh: inactive; TCR CD3 inh: inactive; GSTO1 counter: inactive; SIAE primary: inactive

How did CCCCCC(=O)N(Cc1ccccc1)c1c(N)n(CCOC)c(=O)[nH]c1=O do in these assays?
TDP2 inh: inactive; Apaf1 inhib: inactive; PAD4 FP inh: 38; TCR CD3 inh: inactive; GSTO1 counter: inactive; SIAE primary: inactive; PAD4 FP conf: inactive

What do the screens show for `Cc1onc(C(=O)N2CCOCC2)c1[N+](=O)[O-]`?
TDP2 inh: inactive; Apaf1 inhib: inactive; PAD4 FP inh: 22; TCR CD3 inh: inactive; GSTO1 counter: inactive; SIAE primary: inactive; PAD4 FP conf: 19

Results for N#CC12COC3(CCCCC3C1(C#N)C#N)OC2=N (stereo not drawn) ?
TDP2 inh: inactive; Apaf1 inhib: inactive; PAD4 FP inh: 22.1; TCR CD3 inh: inactive; GSTO1 counter: inactive; SIAE primary: inactive; PAD4 FP conf: inactive

Results for O=C(COC(=O)c1cccc(OC(F)F)c1)NC1CCCC1 ?
TDP2 inh: inactive; Apaf1 inhib: inactive; PAD4 FP inh: inactive; TCR CD3 inh: inactive; GSTO1 counter: inactive; SIAE primary: inactive

What do the screens show for `CC12CCC(C(=Nc3ccc(N=C4C(=O)C5(C)CCC4C5(C)C)cc3)C1=O)C2(C)C`?
Apaf1 inhib: inactive; PAD4 FP inh: 45; GSTO1 counter: inactive; PAD4 FP conf: inactive

What do the screens show for `Cc1ccc(/C=N/N=C/c2ccc(C)cc2)cc1`?
TDP2 inh: inactive; Apaf1 inhib: inactive; PAD4 FP inh: inactive; TCR CD3 inh: inactive; GSTO1 counter: inactive; SIAE primary: inactive

What do the screens show for `CCCC(=O)C1=C(O)C(c2cccc(Oc3ccccc3)c2)CCC1=O` (stereo not drawn)?
TDP2 inh: inactive; Apaf1 inhib: inactive; PAD4 FP inh: inactive; TCR CD3 inh: inactive; GSTO1 counter: inactive; SIAE primary: inactive

Results for c1cncc(-c2nc(-c3ccc4c(c3)OCCO4)cs2)c1 ?
TDP2 inh: inactive; Apaf1 inhib: inactive; PAD4 FP inh: inactive; TCR CD3 inh: inactive; GSTO1 counter: inactive; SIAE primary: inactive

Results for O=C(O)[C@H](Cc1ccccc1)NC(=O)N1CCC(Cc2ccccc2)CC1 ?
TDP2 inh: inactive; Apaf1 inhib: inactive; PAD4 FP inh: 42; TCR CD3 inh: inactive; GSTO1 counter: inactive; SIAE primary: inactive; PAD4 FP conf: inactive

How did Cc1ccc(C(NC(=O)Nc2ccccn2)C(Cl)(Cl)Cl)cc1F (stereo not drawn) do in these assays?
TDP2 inh: inactive; Apaf1 inhib: inactive; PAD4 FP inh: 25.8; TCR CD3 inh: inactive; GSTO1 counter: inactive; SIAE primary: inactive; PAD4 FP conf: inactive

High-throughput results deposited in PubChem BioAssay by several laboratories.
